Diaphorase act = compounds boosting diaphorase resazurin reduction – biochemical, uHTS, resorufin fluorescence, counter-screen for diaphorase-coupled primary assays, primary screen | 0.005% of 190,000 active | activation factor at 20 µM | Diaphorase/resazurin coupled assay, 16 min; stronger effect = higher value; 1 = vehicle wells, 0 = NADH-free wells | AID 1229, 2008;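 active = diaphorase activity raised at least twofold by the compound at 20 µM; inactive = activation factor below 2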
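Assay system: bacterial diaphorase enzyme (C. kluyveri) / Input: enzyme 0.07 U/mL final / Medium: 50 mM HEPES pH 7.4 with 4.542 mM MgCl2, 0.005% Tween 20 / Doses: single compound dose of 20 µM, 1% DMSO final / Incubation: 16 min enzyme reaction, ambient temperature / Signal: fluorescence, excitation 544 nm and emission 590 nm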
Diaphorase inh = diaphorase inhibitors and chemical oxidizers, primary screen, counter-screen for diaphorase-coupled primary assays, biochemical, uHTS, resorufin fluorescence. diaphorase resazurin-to-resorufin fluorescence, NADH, 16 min; bacterial (C. kluyveri) enzyme, not human. AID 1217, 2008. inhibition, % at 20 µM. 0.69% of 190,000 active;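 active = primary screen inhibition at 20 µM above a set limit, cut at about 50% in these data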
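System: Diaphorase enzyme from Clostridium kluyveri | Amount: Enzyme working solution with 0.14 U/mL diaphorase | Benchmarks: No-NADH positive control and DMSO neutral control | Signal: Fluorescence of resorufin formed from resazurin, Ex 544/Em 590 nm | Schedule: 16-min room-temperature incubation before reading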
ROMK primary = ROMK potassium channel modulators, primary screen, cell-based, thallium flux, MLSMR library; ATP-sensitive inward rectifier potassium channel 1 (Homo sapiens), P48048; Tet-inducible ROMK, thallium flux fluorescence; actives lie on both sides; B-score at 10 µM; 2% of 130,000 active; AID 1918, 2009;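 active = signal ratio slope over the read window, or its plate-corrected B-score, at least 3 SD from the plate mean, either direction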;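 note: B-score of the F/F0 ratio slope over 7 to 12 s after thallium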
L major viab = Leishmania major promastigote growth inhibition, primary screen; Leishmania major promastigotes, resazurin fluorescence viability; inhibition, % at 10 µM; 9% of 200,000 active; in the data active = inhibition above about 50%;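 note: promastigotes grown with compound for 44 hours at 28 °C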
WT yeast gro inh = growth inhibition of WT strain, primary screen, mitochondrial fusion inhibitor project, WT and mutant strains, chemical genetic | mitochondrial fusion phenotypic screen | inhibition, % at 10 µM | 2.1% of 190,000 active | AID 1362, 2008; in the data active = inhibition above about 58%; tested in S. cerevisiae
KCC2 mod = KCC2 cotransporter modulators, thallium flux, primary screen, cell-based, HEK293 KCC2, FluoZin-2 fluorescence, MLSMR; KCC2 cells, thallium flux FluoZin-2 fluorescence; B-score of Tl+ flux slope (higher = more flux/activation; lower = inhibition) at 10 µM; Solute carrier family 12 member 5 (Homo sapiens), Q9H2X9; 2.2% of 190,000 active;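 active = thallium flux slope and its plate-corrected score both differing from the plate sample mean at a set confidence after two filtering rounds, in either direction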;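 note: slope of fluorescence scaled to starting intensity during 10 to 20 s after thallium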
Target sequence (Q9H2X9 whole entry, looked up): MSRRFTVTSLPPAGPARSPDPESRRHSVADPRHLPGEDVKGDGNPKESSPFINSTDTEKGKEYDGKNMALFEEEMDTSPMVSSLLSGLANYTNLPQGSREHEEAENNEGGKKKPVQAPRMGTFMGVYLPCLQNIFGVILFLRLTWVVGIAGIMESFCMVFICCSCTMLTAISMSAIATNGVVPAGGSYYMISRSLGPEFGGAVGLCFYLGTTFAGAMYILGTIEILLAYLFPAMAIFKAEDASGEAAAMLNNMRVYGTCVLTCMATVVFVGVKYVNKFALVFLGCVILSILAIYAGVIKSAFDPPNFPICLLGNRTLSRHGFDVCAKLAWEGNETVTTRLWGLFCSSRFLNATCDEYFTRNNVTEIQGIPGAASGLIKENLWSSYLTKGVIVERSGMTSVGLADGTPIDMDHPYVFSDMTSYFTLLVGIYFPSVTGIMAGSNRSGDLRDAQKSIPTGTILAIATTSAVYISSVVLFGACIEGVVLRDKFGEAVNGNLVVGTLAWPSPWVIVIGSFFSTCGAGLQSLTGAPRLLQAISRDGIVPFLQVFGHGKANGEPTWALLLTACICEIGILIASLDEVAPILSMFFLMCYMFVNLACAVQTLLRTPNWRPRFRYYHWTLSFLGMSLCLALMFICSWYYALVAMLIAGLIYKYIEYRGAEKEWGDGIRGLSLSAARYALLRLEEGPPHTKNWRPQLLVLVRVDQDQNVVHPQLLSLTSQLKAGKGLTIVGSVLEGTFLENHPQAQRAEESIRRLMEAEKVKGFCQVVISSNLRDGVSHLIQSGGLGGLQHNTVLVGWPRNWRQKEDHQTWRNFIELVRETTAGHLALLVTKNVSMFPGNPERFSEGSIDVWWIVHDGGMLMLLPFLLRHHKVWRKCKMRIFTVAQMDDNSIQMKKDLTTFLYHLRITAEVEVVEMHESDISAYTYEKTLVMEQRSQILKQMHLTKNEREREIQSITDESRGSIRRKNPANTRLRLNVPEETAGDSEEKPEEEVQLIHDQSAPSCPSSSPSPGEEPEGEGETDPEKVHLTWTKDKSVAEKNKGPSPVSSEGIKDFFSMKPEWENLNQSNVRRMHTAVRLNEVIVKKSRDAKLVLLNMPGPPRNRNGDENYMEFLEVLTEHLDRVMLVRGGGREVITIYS
KCC2 sec1 = KCC2 modulators in sodium-free buffer, confirmation, cell-based, HEK293 KCC2, thallium flux, secondary assay; AID 1713, 2009; normalised thallium flux (F/F0 slope) at 10 µM; shares compounds with KCC2 mod; FluoZin2 fluorescence; stronger effect = higher value; 15% of 3,700 active;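 active = thallium flux slope above the same plate's solvent-only control mean plus 3 SD; inconclusive = the two replicate wells disagree; inactive = no significant difference from solvent-only control wells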
KCC2 bumet counter = thallium flux persisting under bumetanide in KCC2 cells, confirmation, counter-screen for KCC2 modulator project, cell-based, HEK293 KCC2, FluoZin2, secondary assay 3; AID 1714, 2009; shares compounds with KCC2 mod; HEK293-KCC2 + bumetanide/ouabain; stronger effect = higher value; normalized thallium flux at 10 µM; 49% of 3,700 active;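 active = thallium entry rate above the same plate's blocked-transporter control wells by more than 3 SD; inconclusive = the two repeat wells disagree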;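 note: raw slope of fluorescence over initial fluorescence between 10 and 20 s after thallium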
KCC2 secondary2 = KCC2 modulators without ouabain present, confirmation, cell-based, HEK293 KCC2, thallium flux, FluoZin2, secondary assay 2; shares compounds with KCC2 mod; thallium flux FluoZin2 fluorescence; actives lie on both sides; F/F0 rise rate, 10–20 s post-thallium; normalized thallium flux at 10 µM; 23% of 3,700 active; AID 1715, 2009;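 active = thallium flux slope more than 3 SD above or below the plate's solvent-only control mean, mostly below; inconclusive = the two repeat wells disagreed; inactive = no significant shift from solvent-only controls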
HEK293 Tl flux = thallium flux modulation in parental HEK cells, confirmation, counter-screen for KCC2 modulator project, cell-based, counterscreen 1 | shares compounds with KCC2 mod | HEK293 parental cells, thallium flux FluoZin2, ouabain; baseline-ratio fluorescence slope, 10–20 s after thallium | thallium flux rate (normalised fluorescence) at 10 µM | 46% of 3,700 active | AID 1716, 2009;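 active = thallium flux rate significantly above the same plate's solvent-only control wells, beyond their mean plus 3 SD; inconclusive = the two replicate wells gave conflicting results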
KCC2 ouabain = KCC2 inhibitors and activators, ouabain retest, confirmation, HEK-KCC2 cells; shares compounds with KCC2 mod; HEK293-KCC2, thallium flux FluoZin2 fluorescence; bidirectional: low = inhibitor, high = activator; raw Tl+ flux slope (below DMSO = inhibition, above = activation) at 10 µM; 48% of 3,700 active; AID 1717, 2009;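 active = thallium flux slope beyond 3 SD from same-plate DMSO control mean in most replicates, usually higher, sometimes lower; inconclusive = repeat tests gave conflicting results; inactive = no significant difference from controls in most replicates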;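 note: slope of initial-normalized fluorescence between seconds 10 and 20 after thallium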
HEK counter2 = native HEK Tl+ uptake effects, second counter-screen – HEK cells, counterscreen 2, counter-screen for KCC2 modulator project, confirmation. shares compounds with KCC2 mod. HEK293 parental, thallium flux FluoZin-2 fluorescence slope. thallium flux slope at 10 µM. 33% of 3,700 active. AID 1718, 2009;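 active = thallium flux slope above the same plate's solvent-control mean plus 3 SD in both duplicate wells; inconclusive = duplicate wells that disagreed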;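 note: run without ouabain in cells lacking the KCC2 cotransporter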
Of the large screens only hits and unclear results are named; the others gave an inactive call (follow-up assays come after a bar, where shown). Rows were chosen to be rich in hits. Some 12% of all compounds tested hit in one or more screens of this group.

O=C(NC(=S)Nc1ccccn1)c1ccccc1	KCC2 mod 9.1 (no result: Diaphorase act, Diaphorase inh, L major viab, WT yeast gro inh) | KCC2 sec1 inactive | KCC2 bumet counter 0.017 | KCC2 secondary2 inactive | HEK293 Tl flux inconclusive | KCC2 ouabain 0.027 | HEK counter2 inactive
CC(C)Oc1cccc(C(=O)Nc2ccccc2N2CCOCC2)c1	KCC2 mod -8.53 (no result: ROMK primary) | KCC2 sec1 inactive | KCC2 bumet counter inactive | KCC2 secondary2 inactive | HEK293 Tl flux inactive | KCC2 ouabain inactive | HEK counter2 inactive
CCOC(=O)c1cn(CC(=O)Nc2ccc(OC)cc2OC)nn1	none
COc1cc(C(=O)Nc2c(C)cc(C)cc2C)c([N+](=O)[O-])cc1OC	none
CC(C)Oc1ccccc1OCCCOc1cccc2cccnc12	WT yeast gro inh 81.4, KCC2 mod -3.75 | KCC2 sec1 inactive | KCC2 bumet counter inactive | KCC2 secondary2 inconclusive | HEK293 Tl flux inactive | KCC2 ouabain 0.0168 | HEK counter2 inactive
C=CCn1cc(C(=O)OCC)c(=O)c2ccc(F)cc21	none
CC(C)c1nc2c(c(=O)c3ccccc3n2C)c(=O)n1CCc1ccccc1	KCC2 mod -4.4 (no result: Diaphorase act, Diaphorase inh, ROMK primary, L major viab, WT yeast gro inh) | KCC2 sec1 inactive | KCC2 bumet counter 0.022 | KCC2 secondary2 inactive | HEK293 Tl flux 0.012 | KCC2 ouabain inactive | HEK counter2 inactive
CCN(Cc1ccccc1)C(c1cccc(C#N)c1)c1nnnn1C(C)(C)C (stereo not given)	none (no result: ROMK primary)
Cc1onc(-c2cccc(Cl)c2Cl)c1C(=O)O/N=C(\N)c1ccc([N+](=O)[O-])o1	KCC2 mod -4.9 (no result: Diaphorase act, Diaphorase inh, ROMK primary, L major viab, WT yeast gro inh) | KCC2 sec1 inactive | KCC2 bumet counter inactive | KCC2 secondary2 inconclusive | HEK293 Tl flux 0.0048 | KCC2 ouabain inactive | HEK counter2 0.0079
O=C(NC(=S)Nc1cccc2ncccc12)c1ccccc1	KCC2 mod 4.5 | KCC2 sec1 inactive | KCC2 bumet counter 0.01 | KCC2 secondary2 inactive | HEK293 Tl flux 0.011 | KCC2 ouabain inactive | HEK counter2 inconclusive
CCCOc1ccc(C(=O)NNC(=S)NC(=O)c2ccco2)cc1	KCC2 mod 97.1 (no result: Diaphorase act, Diaphorase inh, ROMK primary, L major viab, WT yeast gro inh) | KCC2 sec1 inactive | KCC2 bumet counter inactive | KCC2 secondary2 0.0839 | HEK293 Tl flux 0.0863 | KCC2 ouabain inconclusive | HEK counter2 0.0842
C=CCn1c(O)c(N=NC(=S)Nc2ccccc2F)c2cc(S(=O)(=O)N3CCOCC3)ccc21	KCC2 mod 63.9 | KCC2 sec1 0.0182 | KCC2 bumet counter 0.0497 | KCC2 secondary2 inactive | HEK293 Tl flux 0.0558 | KCC2 ouabain 0.0494 | HEK counter2 0.0196
CCOC(=O)C[N+](C)(C)CCOC1CC2CCC1(C)C2(C)C (stereo not given)	none
O=C(CSc1nc2ccccc2[nH]1)NCCCn1ccnc1	none (no result: ROMK primary)
